Activity calls are given as the source filed them. The rule behind the calls is not given here.

Series [1] addresses T1, S-adenosylmethionine decarboxylase proenzyme (Homo sapiens) (UniProt P17707).
T1 sequence (whole entry): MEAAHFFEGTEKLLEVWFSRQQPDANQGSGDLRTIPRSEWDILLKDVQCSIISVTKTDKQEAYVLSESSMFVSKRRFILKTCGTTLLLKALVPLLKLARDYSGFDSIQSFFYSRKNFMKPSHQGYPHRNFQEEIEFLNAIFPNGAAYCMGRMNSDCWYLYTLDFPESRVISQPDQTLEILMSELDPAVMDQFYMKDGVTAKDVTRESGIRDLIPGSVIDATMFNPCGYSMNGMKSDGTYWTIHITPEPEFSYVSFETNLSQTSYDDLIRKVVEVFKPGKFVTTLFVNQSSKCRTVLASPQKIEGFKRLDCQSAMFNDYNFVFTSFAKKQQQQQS
As to the kind of experiment: Inhibition of AdoMetDC in human DU145 cells at 100 uM after 6 hrs. The format is cell-based.

The target of series [2] is Spermine oxidase (Homo sapiens) (UniProt Q9NWM0). As to the kind of experiment: Inhibition of recombinant human SMOX at 500 uM using spermine as substrate relative to control. A digest of the protocol: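 Human recombinant SMOX reaction with spermine fixed at 50 μM as substrate, analogue added at 500 μM. Activity expressed relative to reaction without analogue.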
Chain of Spermine oxidase (Homo sapiens) (Q9NWM0 whole entry): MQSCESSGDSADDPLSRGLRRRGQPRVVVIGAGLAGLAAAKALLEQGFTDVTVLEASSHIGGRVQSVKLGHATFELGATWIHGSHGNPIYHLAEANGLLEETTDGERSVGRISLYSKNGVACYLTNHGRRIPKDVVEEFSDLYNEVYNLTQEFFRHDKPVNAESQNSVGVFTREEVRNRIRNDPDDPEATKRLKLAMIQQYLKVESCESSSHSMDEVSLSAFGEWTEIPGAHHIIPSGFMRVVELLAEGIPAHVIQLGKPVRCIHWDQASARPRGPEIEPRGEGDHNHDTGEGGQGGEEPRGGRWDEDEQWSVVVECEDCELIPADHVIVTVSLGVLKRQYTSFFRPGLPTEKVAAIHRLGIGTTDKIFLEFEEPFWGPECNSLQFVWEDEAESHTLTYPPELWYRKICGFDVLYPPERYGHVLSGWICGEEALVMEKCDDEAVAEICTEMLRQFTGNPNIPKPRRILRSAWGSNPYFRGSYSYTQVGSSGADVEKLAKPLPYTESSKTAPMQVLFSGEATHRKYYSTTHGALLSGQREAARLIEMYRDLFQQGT
Series [3] has as its target Ornithine decarboxylase antizyme 1 (Homo sapiens) (UniProt P54368). Description: Induction of OAZ1 in human DU145 cells assessed as reduction in intracellular ODC activity at 10 uM after 6 hrs relative to control. Set-up: scale not given: the % may be the effect or the level left.
Series [4] concerns the target T1, S-adenosylmethionine decarboxylase proenzyme (Homo sapiens). As to the kind of experiment: Inhibition of AdoMetDC in human DU145 cells at 100 uM after 3 days. The series is classed as cell-based.
The target of series [5] is T2, Amine oxidase [copper-containing] 3 (Bos taurus) (UniProt Q9TTK6).
T2 sequence (whole entry): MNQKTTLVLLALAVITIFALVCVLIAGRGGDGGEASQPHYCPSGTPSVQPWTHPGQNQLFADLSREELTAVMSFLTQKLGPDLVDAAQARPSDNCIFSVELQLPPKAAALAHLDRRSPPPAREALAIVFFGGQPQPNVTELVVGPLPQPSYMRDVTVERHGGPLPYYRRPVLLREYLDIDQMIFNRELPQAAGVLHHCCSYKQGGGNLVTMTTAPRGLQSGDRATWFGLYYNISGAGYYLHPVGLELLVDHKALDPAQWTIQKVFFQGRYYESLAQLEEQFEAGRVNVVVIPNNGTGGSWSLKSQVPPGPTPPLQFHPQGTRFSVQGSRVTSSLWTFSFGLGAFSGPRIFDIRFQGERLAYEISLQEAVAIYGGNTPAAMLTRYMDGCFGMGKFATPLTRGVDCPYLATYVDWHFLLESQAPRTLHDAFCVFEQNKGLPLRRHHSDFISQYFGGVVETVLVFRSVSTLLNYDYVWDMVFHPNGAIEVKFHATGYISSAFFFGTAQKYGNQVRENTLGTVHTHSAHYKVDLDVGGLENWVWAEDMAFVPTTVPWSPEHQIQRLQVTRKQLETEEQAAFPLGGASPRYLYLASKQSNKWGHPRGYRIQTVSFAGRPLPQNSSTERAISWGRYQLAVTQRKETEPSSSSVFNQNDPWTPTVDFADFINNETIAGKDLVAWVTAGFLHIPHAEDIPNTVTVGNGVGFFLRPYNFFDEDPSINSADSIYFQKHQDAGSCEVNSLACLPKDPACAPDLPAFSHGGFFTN
Description: Inhibition of bovine plasma SSAO at 50 uM using spermine as substrate relative to control. The gist of the method: (§1)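 Competition with natural substrate at fixed 50 μM: spermine for purified bovine plasma SSAO and human recombinant SMOX, N1-acetylspermidine for human recombinant APAO. Analogue tested at 50 μM, with activity expressed relative to reaction without analogue.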

The target in series [6] is T3, Ornithine decarboxylase (Homo sapiens) (UniProt P11926).
T3 sequence (whole entry): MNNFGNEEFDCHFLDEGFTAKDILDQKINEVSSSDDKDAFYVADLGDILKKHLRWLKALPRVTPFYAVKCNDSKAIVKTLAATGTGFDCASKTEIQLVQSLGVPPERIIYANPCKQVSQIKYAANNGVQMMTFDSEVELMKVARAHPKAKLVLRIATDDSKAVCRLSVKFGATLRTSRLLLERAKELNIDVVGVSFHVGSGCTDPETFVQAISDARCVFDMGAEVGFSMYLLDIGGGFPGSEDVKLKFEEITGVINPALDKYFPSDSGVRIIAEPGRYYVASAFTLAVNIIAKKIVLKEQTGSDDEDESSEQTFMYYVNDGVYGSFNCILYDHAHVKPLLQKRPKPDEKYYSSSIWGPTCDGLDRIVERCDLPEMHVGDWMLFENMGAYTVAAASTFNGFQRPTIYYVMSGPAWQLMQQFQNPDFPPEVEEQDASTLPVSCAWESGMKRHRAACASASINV
Description: Inhibition of ODC in human DU145 cells at 100 uM after 3 days. The format is cell-based.

Series [7] addresses Diamine acetyltransferase 1 (Homo sapiens) (UniProt P21673). As to the kind of experiment: Induction of changes in SSAT activity in human DU145 cells at 100 uM after 3 days. The series is classed as cell-based.
Series [8] shares this target. As to the kind of experiment: Induction of changes in SSAT activity in human DU145 cells at 100 uM after 6 hrs. The format is cell-based.
For series [9], the target named is T3, Ornithine decarboxylase (Homo sapiens). Description: Inhibition of ODC in human DU145 cells at 100 uM after 6 hrs. The series is classed as cell-based.
Series [10] has as its system DU-145. As to the kind of experiment: Reversal of alpha-difluoromethylornithine-induced growth arrest in human DU145 cells at 100 uM after 3 days. The series is classed as functional, cell-based. The gist of the method:
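DU145 cells cultured 3 days with 100 μM analogue, with or without 5 mM DFMO, all supplemented with 1 mM aminoguanidine. Growth assessed by electronic cell counting. Means ± SD, n = 3.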

Series [11] addresses Diamine acetyltransferase 1 (Mus musculus) (UniProt P48026). As to the kind of experiment: Inhibition of recombinant mouse SSAT using spm as substrate at 500 uM relative to control. A digest of the protocol:
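Mouse recombinant SSAT acetylation with spermine fixed at 50 μM as substrate, analogue present at 500 μM. Activity expressed relative to reaction without analogue.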

Series [12] has as its target Spermine oxidase (Homo sapiens) (UniProt Q9NWM0). As to the kind of experiment: Inhibition of recombinant human SMOX at 50 uM using spermine as substrate relative to control. A digest of the protocol: as §1
The target of series [13] is Ornithine decarboxylase antizyme 1 (Homo sapiens) (UniProt P54368). Description: Induction of OAZ1 in human DU145 cells assessed as reduction in intracellular ODC activity at 100 uM after 6 hrs relative to control. Further details: scale not given: the % may be the effect or the level left.
Chain of Ornithine decarboxylase antizyme 1 (Homo sapiens) (P54368 whole entry): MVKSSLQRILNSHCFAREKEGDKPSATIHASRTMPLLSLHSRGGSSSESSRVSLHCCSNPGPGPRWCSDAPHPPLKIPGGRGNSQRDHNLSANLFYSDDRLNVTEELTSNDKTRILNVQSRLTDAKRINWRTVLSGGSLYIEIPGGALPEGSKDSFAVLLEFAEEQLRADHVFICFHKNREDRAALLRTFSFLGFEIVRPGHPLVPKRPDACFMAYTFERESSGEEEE
For series [14], the system named is CC(CN)CNCCCCNCC(C)CN. Description: (§2) Substrate activity at recombinant mouse SSAT assessed as Km at 2000 to 6000 uM. The format is ADME.
Series [15] deals with CC(CCN)NCCCCNC(C)CCN. Described as §2. The series is classed as ADME.

Chain of Diamine acetyltransferase 1 (Homo sapiens) (P21673 whole entry): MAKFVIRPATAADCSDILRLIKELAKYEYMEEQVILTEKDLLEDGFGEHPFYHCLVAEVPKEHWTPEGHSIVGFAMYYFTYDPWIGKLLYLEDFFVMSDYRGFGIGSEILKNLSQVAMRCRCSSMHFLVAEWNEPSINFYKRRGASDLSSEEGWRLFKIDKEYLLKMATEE
Chain of Diamine acetyltransferase 1 (Mus musculus) (chain, as listed by the source): as the sequence (P21673 whole entry) above, with V5K, A12S, E32D, L42Q, R119K, T169A counted along it
Chain of Diamine acetyltransferase 1 (Mus musculus) (UniProt P48026) (P48026 whole entry): as the sequence (P21673 whole entry) above, with V5K, A12S, E32D, L42Q, R119K, T169A counted along it

Take `CC(CN)CNCCCCNCC(C)CN` (centres undefined): the inhibition entry in series [1], in [4], in series [6] and in [9] was “Active” in each case. The inhibition in series [2] was 70%; in [5], 80%. Moreover, the Activity in series [3] worked out at 80%. Besides, the result in series [7] and in series [10] was Active. Also, in [8], the outcome was inactive.

With `CC(N)CCNCCCCNCCC(C)N` (centres undefined), the inhibition entry in series [1], in series [4], in [6] and in [9] was “Active” each time. In addition, the Activity in [3] was 80%. The inhibition entry in series [5] is “inactive”. In addition, the outcome in series [7] and in series [10] was Active. The result in series [8] was inactive. Further, in [11], the inhibition came out at 80%.

`NCCCNCCCCNCCCN`: in series [3], the Activity came to 80%. The inhibition result in series [6] and in series [9] was “Active” each time.

On to `CC(CCN)NCCCCNC(C)CCN` (centres undefined), for which the inhibition entry in series [1] and in [4] was “Active” in each case. In addition, the values for the Activity in [3] and in series [13] were 5% and 55%, respectively. Moreover, the inhibition entry in series [5], in [6] and in series [9] was “inactive” each time. Further, the inhibition came to 70% in [12] and 75% in series [11]. Further, the outcome in series [7] and in [8] was inactive. The result in series [10] was Active.

For “Diamine acetyltransferase 1 (Mus musculus)”, in series [14], the Michaelis constant (Km) amounted to 52 µM and the maximum rate (Vmax) worked out at 0.895 µmol/min/mg. In series [15], the Michaelis constant (Km) was 60 µM and the Vmax was 0.136 µmol/min/mg.

What is called inhibition is the percentage by which the read-out fell short of the control. One may read the Km as the substrate concentration at which the rate is half of its maximum. Usually Vmax stands for the top rate of the reaction or transport when substrate is in excess.

The values are drawn from ChEMBL document CHEMBL4321859, “Unforeseen Possibilities To Investigate the Regulation of Polyamine Metabolism Revealed by Novel C-Methylated Spermine Derivatives” (J Med Chem, 2019).
